# Measurements collected from several papers.
# Compare with care: the assays were run in different laboratories.
# Cell line: PC-3
# Effect on: cell growth or viability
Compound,technique,time,IC50
COc1cccc2c1C(=O)c1c(O)c3c(c(O)c1C2=O)C[C@@](O)(C(=O)CO)C[C@@H]3O[C@H]1C[C@H](N)[C@H](O)[C@H](C)O1,MTT,48 h,629 ng/mL
NCc1cc2c(-c3ccccc3)n[nH]c2c(Nc2ccccc2)n1,MTS,48 h,1600 nM
O=C(/C=C/c1ccc(CN(CCO)CCc2c[nH]c3ccccc23)cc1)NO,resazurin,72 h,71 nM
COc1ccc(NC(=O)Nc2ccc(OCc3ncc(C)c(OC)c3C)cc2)cc1,MTT,72 h,> 100000 nM
COc1ccc2c(c1OC)C(=O)O[C@@H]2[C@H]1c2c(c(Br)c3c(c2OC)OCO3)CCN1C,MTT,48 h,182000 nM
COc1c(C)cnc(COc2ccc(NC(=O)Nc3cccc(C(F)(F)F)c3)cc2)c1C,MTT,72 h,> 100000 nM
COc1cc2ncnc(Nc3ccc(F)c(Cl)c3)c2cc1NC(=O)N/N=C/c1cccn1CCN1CCOCC1,MTT,72 h,820 nM
Cc1cc(C)cc(COc2cc3c(cc2OCc2cc(C)cc(C)c2)[C@H]2C[C@](O)(Cc4cn(Cc5ccc(Cl)c(Cl)c5)nn4)C[C@H](C)N2CC3)c1,MTT,,381 nM
COc1ccnc(COc2ccc(NC(=O)Nc3ccc(F)cc3)cc2)c1OC,MTT,72 h,50100 nM
C[C@H]1O[C@@H](n2cc(F)c(=O)[nH]c2=O)[C@H](O)[C@@H]1O,CCK-8,48 h,> 50000 nM
Cc1cc(C)cc(COc2cc3c(cc2OCc2cc(C)cc(C)c2)[C@H]2C[C@](O)(Cc4cn(CC56CC7CC(CC(C7)C5)C6)nn4)C[C@H](C)N2CC3)c1,MTT,,143 nM
COc1c(C)cnc(COc2ccc(NC(=O)Nc3ccc(Cl)cc3)cc2)c1C,MTT,72 h,47900 nM
O=C(N/N=C/c1cccn1CCCN1CCCCC1)Nc1cc2c(Nc3ccc(F)c(Cl)c3)ncnc2cc1O[C@H]1CCOC1,MTT,72 h,150 nM
Cc1cc(C)cc(COc2cc3c(cc2OCc2cc(C)cc(C)c2)[C@H]2C[C@](O)(Cc4cn(CCc5ccccc5)nn4)C[C@H](C)N2CC3)c1,MTT,,318 nM
COc1cc2ncnc(Nc3ccc(F)c(Cl)c3)c2cc1NC(=O)N/N=C/c1cccn1CCCN(C)C,MTT,72 h,30 nM
CC(C)C(=O)Nc1ccc([N+](=O)[O-])c(C(F)(F)F)c1,CCK-8,48 h,> 50000 nM
CN(C)CCn1cccc1/C=N/NC(=O)Nc1cc2c(Nc3ccc(F)c(Cl)c3)ncnc2cc1O[C@H]1CCOC1,MTT,72 h,3840 nM
COc1ccc(Cn2cc(C[C@@]3(O)C[C@@H]4c5cc(OCc6cc(C)cc(C)c6)c(OCc6cc(C)cc(C)c6)cc5CCN4[C@@H](C)C3)nn2)cc1,MTT,,866 nM
COc1ccnc(COc2ccc(NC(=O)Nc3cc(F)cc(F)c3)cc2)c1OC,MTT,72 h,> 100000 nM
Cc1cc(C)cc(COc2cc3c(cc2OCc2cc(C)cc(C)c2)[C@H]2C[C@](O)(Cc4cn(Cc5ccc(NC(=O)/C=C/CN(C)C)cc5)nn4)C[C@H](C)N2CC3)c1,MTT,,345 nM
CCn1cnc2ccc(/C=C/C(=O)NO)cc2c1=O,SRB,48 h,7040 nM
CC(C)C[C@H](NC(=O)[C@H](Cc1ccccc1)NC(=O)c1cnccn1)B(O)O,ATP luminescence,,12 nM
COC1=CC(=O)N(C(=O)[C@@H](CCC(Cl)(Cl)Cl)NC(=O)C(C)(C)C)[C@@H]1CCC(Cl)Cl,resazurin,72 h,28000 nM
CN(C)CCCn1cccc1/C=N/NC(=O)Nc1cc2c(Nc3ccc(F)c(Cl)c3)ncnc2cc1O[C@H]1CCOC1,MTT,72 h,3740 nM
COc1ccc(/C=C/c2cc(C)no2)cc1,MTT,72 h,> 100000 nM
Cc1cc(C)cc(COc2cc3c(cc2OCc2cc(C)cc(C)c2)[C@@H]2C[C@@](O)(Cc4cn(Cc5ccc(S(C)(=O)=O)cc5)nn4)C[C@@H](C)N2CC3)c1,MTT,,230 nM
COCCCOc1ccnc(COc2ccc(NC(=O)Nc3cc(F)cc(F)c3)cc2)c1C,MTT,72 h,> 100000 nM
N=C(Nc1ccccc1)c1cc2c(-c3ccccc3)n[nH]c2c(Nc2ccccc2)n1,MTS,48 h,1200 nM
CCN(CC)CCn1cccc1/C=N/NC(=O)Nc1cc2c(Nc3ccc(F)c(Cl)c3)ncnc2cc1OC,MTT,72 h,1050 nM
Cc1ccc(C(=O)O)c(NC(=O)c2ccc(N)cc2)c1,MTT,,> 120000 nM
O=C(N/N=C/c1cccn1CCN1CCOCC1)Nc1cc2c(Nc3ccc(F)c(Cl)c3)ncnc2cc1O[C@H]1CCOC1,MTT,72 h,4270 nM
COc1cc(Nc2nc(CNCc3ccccc3)cc3c(-c4ccccc4)n[nH]c23)cc(OC)c1OC,MTS,48 h,4300 nM
CCOC(=O)c1[nH]cc2c1NC1=C(C(=O)CCC1)[C@H]2c1cccc(Oc2nc3ccccc3[nH]2)c1,ATP luminescence,72 h,> 10000 nM
Cc1cc(C)cc(COc2cc3c(cc2OCc2cc(C)cc(C)c2)[C@H]2C[C@](O)(Cc4cn(Cc5ccncc5)nn4)C[C@H](C)N2CC3)c1,MTT,,167 nM
CCCCc1ccc2[nH]c(NC(=O)OC)nc2c1,CCK-8,72 h,150 nM
CCN(CC)CCCn1cccc1/C=N/NC(=O)Nc1cc2c(Nc3ccc(F)c(Cl)c3)ncnc2cc1O[C@H]1CCOC1,MTT,72 h,2240 nM
CNC(=O)c1cc(Oc2ccc(NC(=O)Nc3ccc(Cl)c(C(F)(F)F)c3)cc2)ccn1,MTT,72 h,3600 nM
O=C(/C=C/c1ccc2ncn(Cc3ccccc3F)c(=O)c2c1)NO,SRB,48 h,639 nM
COc1c(C)cnc(COc2ccc(NC(=O)Nc3ccc(Cl)c(C(F)(F)F)c3)cc2)c1C,MTT,72 h,> 100000 nM
Cc1cc(C)cc(COc2cc3c(cc2OCc2cc(C)cc(C)c2)[C@H]2C[C@](O)(Cc4cn(CC5CCCCC5)nn4)C[C@H](C)N2CC3)c1,MTT,,384 nM
